Data taken from ChEMBL document CHEMBL1806428, “Design and synthesis of spiro derivatives of parthenin as novel anti-cancer agents” (Eur J Med Chem, 2011).

Tests used:
[1] = Partition coefficient, log P of the compound; type: physicochemical; details: octanol/water
SW-620 = experiment: Cytotoxicity against human SW620 cells assessed as cell growth after 48 hrs by sulforhodamine B assay; type: functional, cell-based; details: Homo sapiens, SW-620, 48 h
How it was run: (§1)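 Log-phase cells seeded at 10^4/well and allowed to attach for 24 h at 37 °C, 5% CO2. Exposed for 48 h to 0.1–100 (1:10 serial dilutions), four replicate wells per condition. Fixed with cold 50% TCA for 1 h at 4 °C, stained with sulforhodamine B, dye dissolved in Tris, OD read at 540 nm. Blank-subtracted growth expressed relative to untreated cells (100%); IC50 reported.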

DU-145 = experiment: Cytotoxicity against human DU145 cells assessed as cell growth after 48 hrs by sulforhodamine B assay; type: functional, cell-based; details: Homo sapiens, DU-145, 48 h; how it was run: as §1
PC-3 = experiment: Cytotoxicity against human PC3 cells assessed as cell growth after 48 hrs by sulforhodamine B assay; type: functional, cell-based; details: Homo sapiens, PC-3, 48 h; how it was run: as §1
[2] = Antitumor activity against mouse Ehrlich Ascites tumor xenografted in Swiss albino mouse assessed as tumor growth inhibition at 20 mg/kg, ip administered for 9 days measured on day 13; type: functional; details: route intraperitoneal, read-out: GI
[3] = Antitumor activity against mouse Ehrlich Ascites tumor xenografted in Swiss albino mouse assessed as decrease in tumor weight at 20 mg/kg, ip administered for 9 days (reference value: 1708+/-51.07 mg); type: functional; details: route intraperitoneal

| Structure (SMILES) | logP [1] | IC50 (SW-620) | IC50 (DU-145) | IC50 (PC-3) | inhibition in vivo at 20 mg/kg [2] | Activity [3] |
| --- | --- | --- | --- | --- | --- | --- |
| C[C@H]1CC[C@@H]2[C@@H](OC(=O)[C@]23CC(c2ccc([N+](=O)[O-])cc2)=NO3)[C@]2(C)C(=O)C=C[C@@]12O | 1.37 | 9 µM | 7 µM | 12 µM |  |  |
| Cc1ccc(C2=NO[C@]3(C2)C(=O)O[C@@H]2[C@H]3CC[C@H](C)[C@]3(O)C=CC(=O)[C@@]23C)cc1 | 1.86 | 2.5 µM | 14 µM | 14 µM |  |  |
| C[C@H]1CC[C@@H]2[C@@H](OC(=O)[C@]23CC(c2ccccc2Cl)=NO3)[C@]2(C)C(=O)C=C[C@@]12O | 2.09 | 9 µM | 19 µM | 12 µM |  |  |
| O=c1[nH]cc(F)c(=O)[nH]1 [FLUOROURACIL] |  |  |  |  | 51.3% | 832.28 mg |
| Cc1cccc(C2=NO[C@]3(C2)C(=O)O[C@@H]2[C@H]3CC[C@H](C)[C@]3(O)C=CC(=O)[C@@]23C)c1 | 1.86 | 15 µM | 28 µM | 66.6 µM |  |  |
| Cc1ccccc1N1C[C@]12C(=O)O[C@@H]1[C@H]2CC[C@H](C)[C@]2(O)C=CC(=O)[C@@]12C | 1.83 | 22 µM | 30 µM | 12.5 µM |  |  |
| C[C@H]1CC[C@@H]2[C@@H](OC(=O)[C@]23CC(c2ccccc2[N+](=O)[O-])=NO3)[C@]2(C)C(=O)C=C[C@@]12O | 1.37 | 40 µM | 34 µM | 37 µM |  |  |
| COc1ccc(N2C[C@]23C(=O)O[C@@H]2[C@H]3CC[C@H](C)[C@]3(O)C=CC(=O)[C@@]23C)cc1 | 1.41 | 30 µM | 78 µM | 12 µM |  |  |
| C[C@H]1CC[C@@H]2[C@@H](OC(=O)[C@]23CN3c2cccc(Cl)c2)[C@]2(C)C(=O)C=C[C@@]12O | 2.03 | 48.4 µM | 39.5 µM | 86.1 µM |  |  |
| COc1cc(C2=NO[C@]3(C2)C(=O)O[C@@H]2[C@H]3CC[C@H](C)[C@]3(O)C=CC(=O)[C@@]23C)ccc1O | 0.75 | 88 µM | 71 µM | 16 µM |  |  |
| C[C@H]1CC[C@@H]2[C@@H](OC(=O)[C@]23CN3c2ccccc2[N+](=O)[O-])[C@]2(C)C(=O)C=C[C@@]12O | 1.31 | 33 µM | 28 µM | 10 µM |  |  |
| COc1ccc(C2=NO[C@]3(C2)C(=O)O[C@@H]2[C@H]3CC[C@H](C)[C@]3(O)C=CC(=O)[C@@]23C)cc1OC | 1.06 | 86 µM | 84 µM | 25 µM |  |  |
| C[C@H]1CC[C@@H]2[C@@H](OC(=O)[C@]23CC(c2ccc(C#N)cc2)=NO3)[C@]2(C)C(=O)C=C[C@@]12O | 1.17 | 53 µM | 26 µM | 32 µM |  |  |
| Cc1cccc(N2C[C@]23C(=O)O[C@@H]2[C@H]3CC[C@H](C)[C@]3(O)C=CC(=O)[C@@]23C)c1 | 1.83 | 15 µM | 62.5 µM | 61.5 µM |  |  |
